{
  "source": "paper PMC5538687",
  "about": "(International Journal of Nanomedicine, 2017)",
  "key": {"Eca109 xenograft tumor": {"test_system": "Eca109 xenograft tumor", "assay": "In vivo imaging and biodistribution", "set-up": "species or system BALB/c-nude mice", "conditions": "100 μL, 100 nM by peptide, i.v.; 1 hour postinjection"}, "[1]": {"test_system": "Eca109 xenograft tumor (FAPα in tumor stroma)", "assay_type": "in vivo, BALB/c-nude mice", "conditions": "for AUC of ROC curve, ESCC vs healthy mice: 1 hour urine, n=10 per group", "method_in_brief": "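BALB/c-nude mice aged 4–6 weeks were given 5×10⁶ Eca109 cells s.c. and grown 4 weeks to tumours of 100–300 mm³. Tumour-bearing and age-matched healthy mice (n=10 each) were co-injected via the tail vein with probe nanoparticles (100 μL PBS; 100 or 10 nM by peptide) plus control peptide at the same level. Urine was collected at set times, with 1 h urine used for diagnosis. It was stored at −80°C, diluted 1:10–10² in PBS/1% BSA, and run by ELISA in at least duplicate. ROC analysis was applied.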"}, "mouse FAPα protein": {"biological_target": "T1, mouse FAPα protein (Mus musculus, UniProt P97321)", "T1 sequence (P97321 1-761)": "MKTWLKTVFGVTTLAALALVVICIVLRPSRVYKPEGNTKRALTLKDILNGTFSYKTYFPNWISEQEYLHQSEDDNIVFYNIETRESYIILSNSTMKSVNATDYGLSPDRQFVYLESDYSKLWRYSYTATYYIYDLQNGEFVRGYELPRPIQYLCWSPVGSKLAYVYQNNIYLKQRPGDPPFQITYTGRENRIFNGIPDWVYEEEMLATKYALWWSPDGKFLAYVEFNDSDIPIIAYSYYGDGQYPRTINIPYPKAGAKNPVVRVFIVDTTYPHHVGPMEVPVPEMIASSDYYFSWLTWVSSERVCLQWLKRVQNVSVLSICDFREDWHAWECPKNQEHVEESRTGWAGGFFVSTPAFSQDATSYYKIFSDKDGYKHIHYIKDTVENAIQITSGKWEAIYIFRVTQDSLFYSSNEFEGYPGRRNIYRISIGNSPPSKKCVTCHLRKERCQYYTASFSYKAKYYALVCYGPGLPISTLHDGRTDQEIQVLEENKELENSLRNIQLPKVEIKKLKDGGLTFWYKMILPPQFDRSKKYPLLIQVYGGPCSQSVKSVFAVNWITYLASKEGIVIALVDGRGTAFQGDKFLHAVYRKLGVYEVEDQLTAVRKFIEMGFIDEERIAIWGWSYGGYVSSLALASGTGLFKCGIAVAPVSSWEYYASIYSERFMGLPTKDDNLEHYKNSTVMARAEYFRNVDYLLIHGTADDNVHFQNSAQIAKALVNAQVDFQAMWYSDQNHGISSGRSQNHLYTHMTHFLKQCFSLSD", "assay": "In vitro protease assay with recombinant FAPα", "assay_type": "biochemical", "conditions": "37°C"}},
  "note": "Read-outs that look alike come from different tables or passages of the source.",
  "data": [
    {"substance": "Bio-eGvndneeGffsar-K [5-FAM]-GPGPNQC [marker-MNPs]", "values": [
      {"measurement": "In vivo fluorescence imaging of tumor-bearing mice vs control", "setting": "Eca109 xenograft tumor", "result": "strong fluorescent activation in the tumor region and bladder"},
      {"measurement": "Sensitivity", "setting": "[1]; 10 nM group", "result": 90, "unit": "%"},
      {"measurement": "Specificity", "setting": "[1]; 10 nM group", "result": 97, "unit": "%"},
      {"measurement": "AUC of ROC curve, ESCC vs healthy mice", "setting": "[1]; 10 nM group", "result": 0.97},
      {"measurement": "Sensitivity", "setting": "[1]; 100 nM group", "result": 100, "unit": "%"},
      {"measurement": "Specificity", "setting": "[1]; 100 nM group", "result": 100, "unit": "%"},
      {"measurement": "AUC of ROC curve, ESCC vs healthy mice", "setting": "[1]; 100 nM group", "result": 1.0},
      {"measurement": "Time of peak concentration of cleaved reporter peptide in urine", "setting": "[1]; 100 nM marker-MNPs i.v., ESCC tumor mice, n=3, ELISA", "result": 60, "unit": "min"},
      {"measurement": "Time at which urinary cleaved reporter dropped to the bottom line", "setting": "[1]; 100 nM marker-MNPs i.v., ESCC tumor mice, postinjection", "result": 150, "unit": "min"},
      {"measurement": "Urine reporter in healthy mice", "setting": "[1]; 100 nM marker-MNPs i.v., healthy mice, 0–180 min", "result": "not detectable"},
      {"measurement": "Ratio of reporter to reporter control, ESCC vs healthy mice", "setting": "[1]; 1 hour postinjection urine, P<0.0001", "result": "significantly higher than in healthy control mice"},
      {"measurement": "Level of cleaved reporter peptides with increasing FAPα concentration", "setting": "mouse FAPα protein; marker-MNPs 10 nM by peptide, recombinant FAPα 0.1–100 pM, 1 hour, ELISA, n=3 per dose", "result": "elevated levels of cleaved reporter peptides were detected by ELISA with increasing concentration of FAPα"},
      {"measurement": "Level of cleaved reporter peptides over time", "setting": "mouse FAPα protein; marker-MNPs treated with 10 nM FAPα", "result": "increased over time"}
    ]}
  ]
}
